Drawing on ChEMBL document CHEMBL4513216, “Probing the Open Global Health Chemical Diversity Library for Multistage-Active Starting Points for Next-Generation Antimalarials” (ACS Infect Dis, 2020), this text covers cytotoxicity for 99 molecules.

A short description of this data set: Toxicity liver stage against HepG2, at 10uM. The class given is cell-based. Details: test concentration 10 uM, cell line HepG2-A16-CD81EGFP. As to conditions: human, HepG2-A16-CD81EGFP cells; read-out: INHIBITION
The method in brief: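 Uninfected HepG2-A16-CD81EGFP cells, 3 × 10^3 per well, 1536-well, plated on prespotted compound at 10 μM final, parasite-free screening media added to match infected plates; puromycin 10 μM positive, DMSO 0.5% negative; run in parallel with 48 h PbLuc assay at 37 °C, 5% CO2; viability by CellTiter-Glo luminescence, normalized to controls.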
With `CNCc1cn(C[C@H]2C[C@@H]3CCN2C[C@@H]3C(=O)NC2CCCCC2)nn1`, the cytotoxicity at 10 µM came out at 1.73%.
For the molecule `Cn1cccc1C(=O)COc1ccc(S(N)(=O)=O)cc1`, the cytotoxicity at 10 µM was found to be 12.4%.
For `c1ccc(CN2CCCC3(CCN(CC4CCCO4)CC3)C2)nc1` (centres undefined), the cytotoxicity at 10 µM was -115%.
`CC(C(=O)N1CCOCC1)n1cncn1` (centres undefined): the cytotoxicity at 10 µM is -1.45%.
Take `NC(=O)c1cc(C2CCCN(CCc3ccccn3)C2)n[nH]1` (centres undefined): the cytotoxicity at 10 µM was -8.44%.
As for `Cc1nnc(N2CCCC3(CN(Cc4nccs4)CCO3)C2)o1` (centres undefined), the cytotoxicity at 10 µM was found to be 2.08%.
With `Cc1cc2nc(C(C)C)cc(N3CCC(O)CC3)n2n1` the figure was -8.63%; with `CC(C)C1CCC(N2CCN(CCS(C)(=O)=O)CC2)CC1` (centres undefined), 7.23%.
In the case of `Cc1cnc(CN(C)C2CCN(CC(=O)Nc3nccs3)C2)o1` (centres undefined), the cytotoxicity at 10 µM was -1.49%.
Regarding `Cc1nccn1-c1cc(CNC(=O)CC2CCCO2)ccn1` (centres undefined), the cytotoxicity at 10 µM was 0.491%.
With `CC1=C(C#N)C(=O)NC(=O)/C1=C\c1c(C)[nH]n(-c2ccc(C)cc2)c1=O` the figure was 1.91%; with `Cc1ccc(CN(CCCn2ccnc2)Cc2ccccc2O)s1`, -14.6%; with `c1cc(CNc2ncc(-c3cnccn3)c(C3CC3)n2)ccn1`, 24%.
Regarding `CCC[C@H]1CN(C(=O)CCn2ccccc2=O)C[C@@H]1NS(C)(=O)=O`, the cytotoxicity at 10 µM worked out at 5.35%.
As to `CC1N(CC2CC2)C(=O)COC12CCN(C(=O)c1cccs1)CC2` (centres undefined), the cytotoxicity at 10 µM is -3.64%.
With `O=C(Cc1cn2ccsc2n1)N1CCOCC(O)(CN2CCCC2)C1` (centres undefined) the figure was -3.36%; with `O=C1CO[C@H]2CN(Cc3ccc4c(c3)OCO4)C[C@H]2N1`, 0.801%.
For the molecule `Cc1ccc(N2CCCC(NCc3nnc4n3CCCC4)C2=O)cc1` (centres undefined), the cytotoxicity at 10 µM was -6.69%.
As for `Cc1nn(C)c(N2CCOCC2)c1CNC(c1cccs1)C(C)C` (centres undefined), the cytotoxicity at 10 µM is -2.53%.
For the molecule `Cc1cc(Br)oc1C(=O)N1CCC(N(C)C)CC1`, the cytotoxicity at 10 µM was -4.71%.
For `CSCc1nc(CNC(=O)C2CCCN(CC(N)=O)C2)cs1` (centres undefined), the cytotoxicity at 10 µM was -7.82%.
As for `CCOCCN1CCN(c2ncccc2C#N)CC1CC` (centres undefined), the cytotoxicity at 10 µM turned out to be 5.94%.
For `CN(C)C(=O)CO[C@@H]1CC[C@H]2[C@H]1OCCN2c1ncc(F)cn1`, the cytotoxicity at 10 µM worked out at 5.44%.
Consider `O=C(NCC[S+]([O-])c1ccccc1)c1ccc2[nH]c(=O)[nH]c2c1` (centres undefined), for which the cytotoxicity at 10 µM amounted to 3.18%.
With `CC(C)c1nc(CNC2CCN(S(C)(=O)=O)CC2)cs1` the figure was -1.53%; with `CC(=O)c1cccc(NC(=O)Cn2cc(-c3ccccc3)ncc2=O)c1`, -2.45%; with `CCNC(=O)c1nnn(Cc2ccccc2)c1OC`, 4.62%.
On to `CC(C)c1nc(CN(C)Cc2ccc(O)c(Cl)c2)cs1`, for which the cytotoxicity at 10 µM is -7.27%.
As for `CC(c1cncs1)N(C)Cc1ccc(CCC(C)(C)O)cc1` (centres undefined), the cytotoxicity at 10 µM was determined as 4.68%.
As to `O=C(NC1CCCC1)c1cc(C2CCCNC2)n[nH]1` (centres undefined), the cytotoxicity at 10 µM amounted to 5.27%.
Take `CCn1cc2c(n1)C(COCC1CC1)CN(C(=O)c1cnoc1C)C2` (centres undefined): the cytotoxicity at 10 µM amounted to 17.5%.
With `CS(=O)(=O)Cc1ccc(NC(=O)c2cccnc2)cc1F` the figure was -1.53%; with `c1ccc2c(c1)CCN(c1ncnc3sc4c(c13)CCNC4)C2`, 5.66%; with `CC(C)CCNC(=O)CCc1ccnc2ccccc12`, -0.69%.
On to `Cc1ncc(CC(=O)N2CCCCC2CCN2CCCC2)c(=O)[nH]1` (centres undefined), for which the cytotoxicity at 10 µM is -9.2%.
In the case of `OCC(CO)Nc1cccc(C(F)(F)F)n1`, the cytotoxicity at 10 µM is 0.409%.
With `N#Cc1cccc(CNC(=O)NC2CCN(CC(F)F)CC2)c1`, the cytotoxicity at 10 µM was 4.16%.
In the case of `CC(O)c1cn(CC2CCN(C(=O)c3cccc(N(C)C)c3)CC2)nn1` (centres undefined), the cytotoxicity at 10 µM was -0.412%.
As for `COc1ccc2c(c1)OC1(CCN(Cc3ccc(C)cc3)CC1)CC2=O`, the cytotoxicity at 10 µM amounted to 7.6%.
With `Cn1cncc1CN1CCOC(Cc2ccccc2)C1` (centres undefined) the figure was 9.43%; with `Cc1ccc(NC2CCN(C(=O)CCc3ccco3)CC2)nn1`, -2.97%; with `COc1ccc(-c2nccnc2C2CCN(C(C)=O)CC2)cc1`, -4.43%.
In the case of `Cc1cc(C(=O)N2CCCC(n3cncn3)C2)c(C)n1CC1CC1` (centres undefined), the cytotoxicity at 10 µM was 2.37%.
Next, `CC(C)CN1Cc2cccc(NC(=O)Cc3ccon3)c2C1`: 4.86%; `Cc1ccsc1-c1nccn1C1CC(=O)N(C(C)C)C1` (centres undefined): -9.73%.
Next, `Cc1ccc(C2CN(c3nnc(C(F)F)s3)CCO2)c(C)c1` (centres undefined): 3.28%; `CC(NC(=O)N1CCN(CCc2ccccc2)CC1)c1nncn1C` (centres undefined): 0.0722%; `COc1ccc(CN2C[C@@H]3CN(Cc4ccncc4)C[C@@H]3C2=O)cc1`: -3.86%.
For `CCN(CC)c1ncc2c(O)nc(C3CCNCC3)cc2n1`, the cytotoxicity at 10 µM was determined as 14.7%.
With `CCn1cnnc1CCNS(=O)(=O)N1CCCC1c1ccco1` (centres undefined), the cytotoxicity at 10 µM was -136%.
Consider `Cc1ccc(NC2CCCN(CCc3ccccc3)C2)nn1` (centres undefined), for which the cytotoxicity at 10 µM was 11.7%.
With `c1cc(CN(CCCn2ccnc2)Cc2ccoc2)ccn1` the figure was -11.1%; with `CCC(O)Cn1nc(CCSC)nc1-c1ccc2c(c1)OCCO2` (centres undefined), -0.268%.
With `CCCC(=O)NCC(Cc1cccc(F)c1)N1CCCC1=O` (centres undefined) the figure was -2.91%.
For the molecule `NCC1(c2cccc(C(F)(F)F)c2)CCCCC1`, the cytotoxicity at 10 µM is -8.66%.
`Cc1nc(-c2ccsc2)ccc1C(=O)N1CCn2c(C)nnc2C1`: the cytotoxicity at 10 µM is -7.83%.
With `Cc1cc2c(cc1C)C(NC1CC1)CCCO2` (centres undefined) the figure was 4.57%; with `CN(CC(=O)NS(=O)(=O)c1cccs1)Cc1ccccc1`, -9.71%; with `Cn1ncc2c(NCCn3cccc3)nc(C3CCCC3)nc21`, 3.07%.
On to `COc1ccc(C(=O)N2CCOc3ccncc32)cc1`, for which the cytotoxicity at 10 µM turned out to be 12.8%.
On to `CC(C)N(C)Cc1nnc2n1CCCN(S(=O)(=O)C1CC1)C2`, for which the cytotoxicity at 10 µM is -0.48%.
Turning to `Cc1[nH]c(=O)[nH]c(=O)c1CN1CCCC(CCc2ccc(F)c(F)c2)C1` (centres undefined), the cytotoxicity at 10 µM came out at 1.4%.
As for `CN(C)C(=O)NCc1ncn2c1CN(Cc1cccs1)CCC2`, the cytotoxicity at 10 µM worked out at 8.07%.
Turning to `CCOCCNC(=O)Nc1cccc(-c2nccn2C)c1`, the cytotoxicity at 10 µM is -3.26%.
As for `c1ccc(CN2C[C@@H]3OCCN(c4cccnc4)[C@@H]3C2)nc1`, the cytotoxicity at 10 µM was -72.8%.
`COC1(CNC(=O)NCCOc2ccccc2)CCSC1` (centres undefined): the cytotoxicity at 10 µM is -0.572%.
With `Cc1ccc2c(c1)C(N(C)C)CC21CCN(CCO)CC1` (centres undefined) the figure was 3.62%; with `CC(=O)N(Cc1noc(C)n1)C1CCN(CC2CCCC2)C1` (centres undefined), -12.3%; with `CNc1nccnc1C1CN(C(=O)c2c[nH]cn2)CCO1` (centres undefined), 3.4%.
As to `COc1ccccc1CN1CCC2(CC1)CC(Oc1ccccn1)CO2` (centres undefined), the cytotoxicity at 10 µM is -1.96%.
Regarding `Cc1ncc(C(=O)NC2CCc3nccn3C2)c(C(C)C)n1` (centres undefined), the cytotoxicity at 10 µM is -2.31%.
Regarding `COCCN1CCO[C@@H]2CN(Cc3ccccc3OC)C[C@@H]2C1`, the cytotoxicity at 10 µM was -2.48%.
For the molecule `Cn1cc(C#N)c(=O)n(CC(O)c2ccccc2F)c1=O` (centres undefined), the cytotoxicity at 10 µM was -11%.
Regarding `Cc1csc2c(N3CCNC(C(=O)NCc4cccnc4)C3)ncnc12` (centres undefined), the cytotoxicity at 10 µM amounted to 1.74%.
Next, `Cc1ncnc2c1CCN(C(=O)c1cnccn1)CC2`: -5.19%; `CC(C)(C)c1nc(CNc2ccccc2SCCC(N)=O)cs1`: 23.5%; `COCCN1CCCC(C)(c2cc(O)[nH]n2)C1` (centres undefined): 10.8%.
Take `COCc1nn(CC2CC2)c2c1CN(Cc1cccs1)CC2`: the cytotoxicity at 10 µM was determined as 0.994%.
As for `CCCC(O)CN1CC(C)(C)CN(C(=O)c2ccc(SC)cc2)CC1=O` (centres undefined), the cytotoxicity at 10 µM is -4%.
As to `Cc1oc(-c2ccsc2)nc1CC(=O)NCC(C)(C)CN(C)C`, the cytotoxicity at 10 µM was -5.81%.
For the molecule `CCc1nnc(CNC2CCN(c3ncnc4c(C)csc34)CC2)s1`, the cytotoxicity at 10 µM came out at 10.5%.
On to `CCc1cc(N2CCN3CCCCC3C2)n2nccc2n1` (centres undefined), for which the cytotoxicity at 10 µM was -1.12%.
In the case of `N#Cc1cc(C#N)c(SCCC(=O)Nc2ccc(F)cc2)nc1N`, the cytotoxicity at 10 µM stood at 4.89%.
With `CCc1cnc(N2CCCOC(CN3CCCC3)C2)nc1` (centres undefined) the figure was -5.77%; with `CNC(=O)CN1CCOCC2(CCCN(Cc3ccoc3)C2)C1` (centres undefined), 6.65%.
Regarding `CCN1C(=O)C(C#N)=C(C)/C(=C/C2=Cc3ccccc3OC2)C1=O`, the cytotoxicity at 10 µM was -40.9%.
In the case of `Cc1cccc(N2CCN(C(=O)CNCCn3cccn3)CC2)c1`, the cytotoxicity at 10 µM is -6.16%.
Next, `OCc1ccc(N2CCN(c3ncccn3)CC2)c(F)c1`: -23.8%; `C=C(C)COCCNC(=O)N1CCc2c(cccc2OC)C1`: 3.55%; `CN(CC(=O)N1CCN(c2ccccn2)CC1)c1ccc(Cl)cn1`: -2.3%.
Regarding `Cc1[nH]c2ccc(CNc3cc(C#N)ccn3)cc2c1C`, the cytotoxicity at 10 µM is -8.4%.
For `COC(=O)c1cccc(S(=O)(=O)NCC(c2ccco2)N2CCCC2)c1` (centres undefined), the cytotoxicity at 10 µM was -1.74%.
For the molecule `CCn1c(Cn2cncn2)nnc1C1CCN(Cc2ccccn2)CC1`, the cytotoxicity at 10 µM is 9.78%.
Take `CNC(=O)N1Cc2cc(F)ccc2C2(CCN(C)CC2)C1`: the cytotoxicity at 10 µM came out at 0.595%.
As to `OCc1ccc(CN2CCC(n3cc(C4CCCCC4)nn3)CC2)o1`, the cytotoxicity at 10 µM is 1.02%.
Next, `CN(c1nc(CSc2nnc(Cn3cncn3)o2)cs1)C1CC1`: 6.6%; `CNCc1cn(CC2CCN(Cc3cccs3)CC2)nn1`: -4.47%.
Turning to `Cn1nc(C2CCCN2)c2c(C(=O)NC3CC3)cc(C3CC3)nc21` (centres undefined), the cytotoxicity at 10 µM worked out at 15.3%.
With `CCC(O)(CNCc1cc[nH]n1)c1ccc(Br)cc1` (centres undefined) the figure was 2.69%.
